Compound activity as filed in PubChem BioAssay.
MC4R ag barr = MC4R agonists recruiting beta-arrestin, primary screen, cell-based, luminescence, agonist arm of biased-ligand search; U2OS MC4R beta-arrestin complementation; percent of melanotan II response, DMSO zero; activation, % at 8.9 µM; 0.98% of 360,000 active; AID 540308, 2011;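 active = activation above a per-plate cutoff, the mean activation of sample wells on that plate plus 3 SD, cut at about 8% in these data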
NTR1 ag = agonists of human NTR1, primary screen, imaging, U2OS cells, beta-arrestin-GFP, high content. Neurotensin receptor type 1 (Homo sapiens), P30989. NTR1-U2OS beta-arrestin-GFP spot imaging, agonist mode. activation, % at 20 µM. 0.17% of 330,000 active. AID 493036, 2011;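 active = activation at or above 40% of the spot to cytoplasm intensity ratio, with at least 20 cells analyzed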;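 note: 0% = DMSO without peptide and 100% = 100 nM NTR1 peptide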
Rev-erbA mod = modulators of Rev-erb alpha DNA binding, primary screen, biochemical, FITC-DNA, fluorescence polarization, uHTS. Nuclear receptor subfamily 1 group D member 1 (Homo sapiens), P20393. Rev-erbα–FITC-DNA binding, 90 min. activity, % at 10 µM. 0.79% of 370,000 active;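 active = activity above about 14%, limit read from the data; passing the limit was not always enough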;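 note: 0% = DMSO wells with 35 nM protein and 100% = DMSO wells with 750 nM protein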
Target sequence (P20393 whole entry, looked up): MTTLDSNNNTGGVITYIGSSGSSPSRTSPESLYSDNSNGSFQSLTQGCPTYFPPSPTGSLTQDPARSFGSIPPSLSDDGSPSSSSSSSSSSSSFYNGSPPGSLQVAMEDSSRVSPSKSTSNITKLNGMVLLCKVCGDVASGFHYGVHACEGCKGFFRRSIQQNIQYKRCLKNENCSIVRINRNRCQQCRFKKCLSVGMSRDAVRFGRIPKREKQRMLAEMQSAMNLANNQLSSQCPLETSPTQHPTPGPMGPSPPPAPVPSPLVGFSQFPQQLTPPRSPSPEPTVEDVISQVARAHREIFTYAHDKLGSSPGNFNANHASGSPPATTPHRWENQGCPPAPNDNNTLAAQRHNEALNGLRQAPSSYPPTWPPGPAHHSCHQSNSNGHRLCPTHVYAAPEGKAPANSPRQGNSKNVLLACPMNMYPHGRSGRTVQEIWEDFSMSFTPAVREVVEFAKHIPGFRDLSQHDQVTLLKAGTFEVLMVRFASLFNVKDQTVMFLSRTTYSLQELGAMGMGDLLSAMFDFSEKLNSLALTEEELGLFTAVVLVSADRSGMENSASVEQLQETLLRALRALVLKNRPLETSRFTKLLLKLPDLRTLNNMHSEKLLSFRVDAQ
MC4R antagonist = MC4R antagonists of cAMP signaling, primary screen, cell-based, TR-FRET, antagonist arm of biased-ligand search | Melanocortin receptor 4 (Homo sapiens), P32245 | MC4R-expressing cells, MTII-stimulated cAMP, LANCE TR-FRET | inhibition, % at 6.5 µM | AID 540295, 2011 | 0.48% of 360,000 active;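 active = inhibition above its plate's cutoff, the mean of tested wells on that plate plus 3 SD, cut at about 29% in these data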;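 note: 0% = Melanotan II alone and 100% = Melanotan II plus saturating MCL0020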
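Assay system: human MC4R-expressing U2OS cells; reagent: Melanotan II stimulation of cells; dosing: 6.5 µM single dose; timing: compound 30 min, challenge 1 h, detection 1 h; signal: TR-FRET cAMP assay; replicates: one well per compound, no replicates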
PG9 Ab binder = binders of HIV-1 gp120 antibody PG9, primary screen, biochemical, TR-FRET. HIV-1 gp120 / PG9 antibody interaction. TR-FRET gp120-PG9 antibody binding. inhibition, % at 6.7 µM. 0.43% of 360,000 active. AID 624416, 2012; in the data active = inhibition above about 8.5%
An asterisk follows results filed as active; · = not tested or not shown. In the library only some 2.5% were active in any assay of this set; here they are far more common.

SMILES	MC4R ag barr	NTR1 ag	Rev-erbA mod	MC4R antagonist	PG9 Ab binder
Oc1c(Cl)cc(Cl)cc1C=Nc1cc(C(F)(F)F)ccc1N1CCc2ccccc2C1	-1	11	-6	29*	0
COC(=O)Cc1ccc2sc(-c3ccccc3)nc2c1	-1	0	0	4	1
COc1cc2c(cc1[N+](=O)[O-])-c1ccccc1C2	4	·	0	-9	-1
Cc1ccc(Nc2nnc(SC3CCOC3=O)s2)cc1 (stereo unspecified)	-2	4	1	6	-2
CN=C1S/C(=C/c2cc(C)n(Cc3ccccc3)c2C)C(=O)N1C	·	·	2	·	·
O=C(Nc1ccc2c(c1)OCO2)OC1CCC12CCCCC2 (stereo unspecified)	·	·	0	·	·
COc1ccccc1NC(=O)COc1ccc(C(=O)NC2CCCc3ccccc32)cc1OC (stereo unspecified)	8.5*	2	-3	-7	-1
O=C(N/N=C/c1ccc(Br)s1)c1ccco1	1	0	6	7	-2
COc1c(Cl)cc(Cl)cc1C(=O)Nc1ccc(NC(=O)c2cccs2)cc1	9.7*	3	1	22	-2
CC(=O)C1=C(C)N(Cc2ccc(Br)cc2)C(=S)NC1c1cccc(F)c1 (stereo unspecified)	·	·	8	·	0
O=C(Nc1ccc(Cl)cc1)N1CCC(c2nc(-c3ccccc3Cl)no2)CC1	9.0*	-2	1	21	0
O=C(OCc1cn(Cc2cccc(C(F)(F)F)c2)nn1)N1CCOCC1	·	·	3	·	·
Cc1cc(C=O)c(C)n1-c1cc(C(=O)O)cc(C(=O)O)c1	-2	1	-3	14	-2
CCOCCn1c(CN2CCN(c3ccc(F)cc3)CC2)nc2c1c(=O)n(C)c(=O)n2C	1	-1	-6	17	-3
CC1CCCCC1NCC(=O)Nc1ccccc1-c1ccccc1 (stereo unspecified)	9.5*	-2	-3	11	0
O=C(O)c1ccc(N/N=C/C2=C(N3CCOCC3)C(=C\c3ccccc3)/CC2)cc1	-1	5	-2	29*	-3
COC(=O)[C@H]1C[C@@]2(n3ccc4ccccc43)c3ccccc3N(S(=O)(=O)c3ccccc3)[C@H]2N1	·	·	1	·	·
O=C(CCl)N(CCCNC(=O)C(F)(F)F)c1ccc([N+](=O)[O-])cc1	13*	2	-2	8	1
CCOC(=O)c1cc2cc(OCc3ccccc3)ccc2nc1C	-1	3	-12	17	-1
CC1C(=O)C(C)C(c2cc(Cl)ccc2O)NC1c1cc(Cl)ccc1O (stereo unspecified)	1	60*	0	21	-1
CN1CCN(c2ccc(NC(=O)c3ccc(-c4ccc(Br)cc4)o3)cc2)CC1	11*	5	-4	0	-2
CC1CCN(Cc2c(C(=O)N/N=C/c3ccc(C(F)(F)F)cc3)nnn2-c2nonc2N)CC1	24*	3	0	-8	-3
COC(=O)[C@]12C[C@H](CC(=O)NCc3cccc(C(F)(F)F)c3)C(=O)N(Cc3ccco3)C1=C[C@H](COCc1ccccc1)O[C@@H]2C	·	·	1	·	·
CCCCN1CCS(=O)(=O)N(Cc2cn(Cc3ccc(C)cc3)nn2)C(C(=O)OC)C1 (stereo unspecified)	·	·	-1	·	·
Cc1ccc(CN2C(=O)N/C(=C\c3ccc(-c4ccc(C(=O)O)cc4C)o3)C2=O)cc1	0	2	-1	11	-1
SMILES	MC4R ag barr	NTR1 ag	Rev-erbA mod	MC4R antagonist	PG9 Ab binder
Cc1ccc(OCC(=O)NN=C2c3ccccc3-c3ccccc32)cc1	8.6*	29	0	-4	-2
Cc1ccccc1CN1[C@@H](C)[C@H](c2ccccc2)Oc2cccc(N3CCCC3)c2S1(=O)=O	·	·	-1	·	0
C=CCn1c(CSc2ccccc2[N+](=O)[O-])n[nH]c1=S	0	3	-18	14	1
COC(=O)[C@]12C[C@H](CC(=O)N3CCCC3)C(=O)N(CCC3=CCCCC3)C1=C[C@H](C(C)C)O[C@@H]2C1CC1	·	·	-5	·	·
CC1CCN(S(=O)(=O)c2ccc3c(c2)C(=NO)c2cc(S(=O)(=O)N4CCC(C)CC4)ccc2-3)CC1	34*	32	-3	3	0
O=C(O)CSc1nc2c(c(C(F)(F)F)n1)CCc1ccccc1-2	-1	1	3	2	-3
COC(=O)[C@]12C[C@H](CC(=O)N3CCN(C(=O)c4ccco4)CC3)C(=O)N(Cc3ccccc3)C1=C[C@H](C1CCCC1)O[C@@H]2C	·	·	-2	·	-1
CC1C(=O)CC(c2ccccc2)N(C)C1c1ccccc1 (stereo unspecified)	9.1*	-1	1	5	0
Cn1c(=O)[nH]c(=O)c2c1nc(SCCN1CCOCC1)n2CCCc1ccccc1	-1	-2	-12	3	19*
O=C(NCc1ccco1)O[C@@H]1CC[C@@]23CCCN2C(=O)CCC[C@H]3C1	·	·	4	·	·
Cc1cc(C(F)(F)F)c(C#N)c(SCC(=O)Nc2nc3ccccc3s2)n1	0	7	7	3	-1
Cc1cccc(OCCCC(=O)Nc2ccc(N3CCCCC3)cc2)c1	11*	-1	1	5	-4
COc1ccc(CN2CCN(CC(O)Cn3c4ccccc4c4ccccc43)CC2)cc1 (stereo unspecified)	9.5*	10	2	12	-1
Cc1cc(NC(=O)Nc2ccccc2F)ccc1Br	8.7*	2	-1	3	0
Cc1ccc(-n2c(SCC(=O)O)nc3c(sc(=S)n3-c3ccc(C)c(C)c3)c2=O)cc1	1	1	5	24	-1
COc1cc(/C=C/C(=O)OCC(=O)Nc2cc(S(=O)(=O)N(C)C)ccc2Cl)ccc1O	8.9*	4	-9	14	-2
COc1ccc(NC(=S)NNC(=O)CCn2cc([N+](=O)[O-])cn2)cc1	3	0	0	-2	0
COc1ccc(NC(=O)c2ccc(-c3ccc(OC)cc3)s2)cc1	8.5*	1	4	-8	2
O=C1NCN(c2ccccc2)C12CCN(CCCC(c1ccc(F)cc1)c1ccc(F)cc1)CC2	7	40*	2	4	-1
CS(=O)(=O)N1CCC(C(=O)Nc2cccc(Cl)c2Cl)CC1	0	1	4	-2	0
COc1cc(/C=C/C(=O)OCC(=O)NCCc2ccccc2)ccc1OC(F)F	3	3	0	1	-2
Cc1ccc(-n2c(SCC(=O)c3ccc(F)cc3)nnc2-c2cccnc2)cc1	·	·	4	·	·
Cc1cc2sc3ccccc3c(=O)c2c(C)c1O	0	1	1	22	2
COc1cc(CNCCc2c[nH]c3ccccc23)ccc1OCc1ccc(F)cc1	9.2*	16	-1	-2	-2
